Source: ChEMBL document CHEMBL1157799, “Creating an antibacterial with in vivo efficacy: synthesis and characterization of potent inhibitors of the bacterial cell division protein FtsZ with improved pharmaceutical properties” (J Med Chem, 2010)
In brackets after ≈: the same amount, converted by molar mass. Activity calls are given as the source filed them. The rule behind the calls is not given here.

Tests used:
[1] = test system: Staphylococcus aureus; experiment: Antibacterial activity against Staphylococcus aureus ATCC 29213 by broth microdilution assay; type: functional
Method in brief: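 Broth microdilution MIC per CLSI recommendations; reproducibility within one 2-fold dilution of the end point.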

[2] = molecular target: T1, Cell division protein FtsZ (Staphylococcus aureus) (UniProt P0A031); experiment: Inhibition of Staphylococcus aureus ATCC 29213 FtsZ assessed as lowest drug level required for ballooning of cells by light microscopy
T1 sequence (whole entry): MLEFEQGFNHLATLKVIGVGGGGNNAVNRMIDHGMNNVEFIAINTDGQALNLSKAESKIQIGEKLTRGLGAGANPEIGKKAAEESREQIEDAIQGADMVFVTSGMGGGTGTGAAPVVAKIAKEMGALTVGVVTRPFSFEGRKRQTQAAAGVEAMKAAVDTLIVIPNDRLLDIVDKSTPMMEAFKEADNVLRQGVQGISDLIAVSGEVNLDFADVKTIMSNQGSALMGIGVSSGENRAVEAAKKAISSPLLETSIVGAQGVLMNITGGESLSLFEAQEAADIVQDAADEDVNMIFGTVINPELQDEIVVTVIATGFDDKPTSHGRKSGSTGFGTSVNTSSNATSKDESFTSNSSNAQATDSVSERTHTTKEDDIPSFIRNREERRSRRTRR
Method in brief: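 Cocci examined by light microscopy for morphology. Value is the lowest concentration at which ballooning appears; WT is recorded when morphology is unchanged.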

[3] = test system: Staphylococcus aureus; experiment: Antibacterial activity against Staphylococcus aureus ATCC 29213 by broth microdilution assay in presence of 2% bovine serum albumin; type: functional
Method in brief: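 Broth microdilution MIC per CLSI recommendations, with 2% w/v bovine serum albumin added to the assay medium to track the effect of protein on antibacterial activity.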

[4] = test system: Plasma; experiment: Plasma protein binding in mouse at 10 uM by equilibrium dialysis; type: ADME, cell-free
Method in brief: (§1)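 Binding to plasma measured by equilibrium dialysis of a 10 µM compound solution. Reported as fraction unbound or percent bound.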

[5] = molecular target: T1, Cell division protein FtsZ (Staphylococcus aureus); experiment: Inhibition of Staphylococcus aureus ATCC 29213 FtsZ assessed as appearance of enlarged cells at 2048 to 4096 ug/mL by light microscopy
[6] = molecular target: T2, Cytochrome P450 1A2 (Homo sapiens, UniProt P05177); experiment: Inhibition of human recombinant CYP1A2 by fluorescence assay; type: ADME
T2 sequence (P05177 whole entry): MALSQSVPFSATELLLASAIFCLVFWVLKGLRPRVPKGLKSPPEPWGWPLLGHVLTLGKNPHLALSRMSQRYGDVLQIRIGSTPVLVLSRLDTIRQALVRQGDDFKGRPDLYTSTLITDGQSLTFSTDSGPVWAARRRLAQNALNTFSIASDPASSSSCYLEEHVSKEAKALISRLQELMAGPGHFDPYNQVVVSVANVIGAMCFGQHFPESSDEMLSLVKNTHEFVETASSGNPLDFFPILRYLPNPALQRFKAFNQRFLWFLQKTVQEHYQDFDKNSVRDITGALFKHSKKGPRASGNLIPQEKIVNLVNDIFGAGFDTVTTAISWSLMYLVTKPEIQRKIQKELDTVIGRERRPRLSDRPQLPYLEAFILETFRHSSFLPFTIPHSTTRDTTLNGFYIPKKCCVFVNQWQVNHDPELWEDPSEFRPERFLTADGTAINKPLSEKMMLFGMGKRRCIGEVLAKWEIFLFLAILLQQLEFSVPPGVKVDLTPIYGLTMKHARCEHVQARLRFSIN
Method in brief: (§2)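 Human recombinant CYP isozymes tested by metabolism of fluorogenic substrates, read by fluorescence. IC50 in µg/mL.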

[7] = molecular target: Cytochrome P450 2C19 (Homo sapiens, UniProt P33261); experiment: Inhibition of human recombinant CYP2C19 by fluorescence assay; type: ADME; method in brief: as §2
Chain of Cytochrome P450 2C19 (P33261 whole entry): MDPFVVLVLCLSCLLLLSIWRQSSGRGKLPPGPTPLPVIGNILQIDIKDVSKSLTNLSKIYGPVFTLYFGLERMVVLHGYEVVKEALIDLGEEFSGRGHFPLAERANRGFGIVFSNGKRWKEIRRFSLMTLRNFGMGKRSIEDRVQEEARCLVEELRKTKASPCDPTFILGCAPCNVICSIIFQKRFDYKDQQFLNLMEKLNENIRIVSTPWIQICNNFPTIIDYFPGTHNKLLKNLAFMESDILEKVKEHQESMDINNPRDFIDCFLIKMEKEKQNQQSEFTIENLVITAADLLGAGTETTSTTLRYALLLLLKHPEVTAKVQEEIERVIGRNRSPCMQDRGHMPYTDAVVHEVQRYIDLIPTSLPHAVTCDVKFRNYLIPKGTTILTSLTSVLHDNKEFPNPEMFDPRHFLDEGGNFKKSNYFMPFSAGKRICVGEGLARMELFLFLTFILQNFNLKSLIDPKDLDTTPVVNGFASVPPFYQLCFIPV

[8] = molecular target: Cytochrome P450 2C9 (Homo sapiens, UniProt P11712); experiment: Inhibition of human recombinant CYP2C9 by fluorescence assay; type: ADME; method in brief: as §2
Chain of Cytochrome P450 2C9 (P11712 whole entry): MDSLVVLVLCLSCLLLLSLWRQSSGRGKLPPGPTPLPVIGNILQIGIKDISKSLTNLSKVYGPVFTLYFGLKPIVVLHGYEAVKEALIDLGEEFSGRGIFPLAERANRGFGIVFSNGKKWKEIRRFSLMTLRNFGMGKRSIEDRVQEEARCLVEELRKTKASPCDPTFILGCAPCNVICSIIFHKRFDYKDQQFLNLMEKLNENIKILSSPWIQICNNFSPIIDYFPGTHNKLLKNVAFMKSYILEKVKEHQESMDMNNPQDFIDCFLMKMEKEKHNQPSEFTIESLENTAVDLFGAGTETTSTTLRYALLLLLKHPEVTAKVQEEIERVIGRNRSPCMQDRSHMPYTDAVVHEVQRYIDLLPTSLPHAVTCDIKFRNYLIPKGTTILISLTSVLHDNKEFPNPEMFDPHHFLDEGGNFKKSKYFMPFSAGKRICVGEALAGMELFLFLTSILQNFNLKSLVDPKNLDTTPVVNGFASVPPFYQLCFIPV

[9] = molecular target: Cytochrome P450 2D6 (Homo sapiens, UniProt P10635); experiment: Inhibition of human recombinant CYP2D6 by fluorescence assay; type: ADME; method in brief: as §2
Chain of Cytochrome P450 2D6 (P10635 whole entry): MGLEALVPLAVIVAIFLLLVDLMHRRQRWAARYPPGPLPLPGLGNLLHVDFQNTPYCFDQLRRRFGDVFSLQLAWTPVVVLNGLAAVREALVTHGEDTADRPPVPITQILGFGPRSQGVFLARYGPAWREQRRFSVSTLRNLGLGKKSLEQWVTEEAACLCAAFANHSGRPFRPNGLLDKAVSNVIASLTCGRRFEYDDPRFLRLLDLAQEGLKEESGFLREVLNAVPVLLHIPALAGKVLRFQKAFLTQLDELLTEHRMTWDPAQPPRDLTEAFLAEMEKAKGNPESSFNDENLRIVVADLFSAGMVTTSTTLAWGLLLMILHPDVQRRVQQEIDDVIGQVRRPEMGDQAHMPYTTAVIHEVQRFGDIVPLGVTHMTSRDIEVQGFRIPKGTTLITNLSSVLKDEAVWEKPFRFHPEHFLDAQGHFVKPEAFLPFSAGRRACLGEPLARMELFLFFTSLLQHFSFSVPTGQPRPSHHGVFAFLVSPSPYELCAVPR

[10] = molecular target: Cytochrome P450 3A4 (Homo sapiens, UniProt P08684); experiment: Inhibition of human recombinant CYP3A4 by fluorescence assay; type: ADME; method in brief: as §2
Chain of Cytochrome P450 3A4 (P08684 whole entry): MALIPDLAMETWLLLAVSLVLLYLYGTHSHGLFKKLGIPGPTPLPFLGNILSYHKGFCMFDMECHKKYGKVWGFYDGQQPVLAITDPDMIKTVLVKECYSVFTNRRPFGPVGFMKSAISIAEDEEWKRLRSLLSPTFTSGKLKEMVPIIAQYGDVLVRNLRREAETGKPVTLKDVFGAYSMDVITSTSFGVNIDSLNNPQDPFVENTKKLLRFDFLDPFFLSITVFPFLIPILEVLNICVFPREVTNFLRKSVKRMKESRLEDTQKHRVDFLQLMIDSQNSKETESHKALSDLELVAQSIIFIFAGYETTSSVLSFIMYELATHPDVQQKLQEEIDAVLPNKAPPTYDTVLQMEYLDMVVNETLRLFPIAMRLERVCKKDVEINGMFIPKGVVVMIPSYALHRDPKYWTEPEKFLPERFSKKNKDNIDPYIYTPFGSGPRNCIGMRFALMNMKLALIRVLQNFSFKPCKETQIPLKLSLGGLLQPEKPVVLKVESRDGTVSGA

[11] = Chemical stability in phosphate buffered saline assessed as compound remaining at 10 uM after 24 hrs by LC/MS/MS analysis; type: physicochemical; settings: buffer
Method in brief: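 10 µM solution in phosphate buffered saline held 24 h at 37 °C. Parent remaining quantified by LC/MS.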

[12] = test system: Plasma; experiment: Fraction unbound in human plasma at 10 uM by equilibrium dialysis; type: ADME, cell-free; method in brief: as §1
[13] = Clearance in mouse hepatocytes at 10 uM assessed per 10^6 cells by LC/MS/MS analysis; type: ADME, cell-based, Liver, Hepatocyte
Method in brief: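 Hepatocyte stability: compound at 10 µM incubated with hepatocytes. Parent loss over a time course measured by LC/MS/MS, and clearance expressed per 10⁶ cells.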

[14] = Clearance in mouse microsome at 10 uM by LC/MS/MS analysis; type: ADME, Liver; settings: microsomes
Method in brief: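 Microsomal stability: compound at 10 µM incubated with microsomes. Parent remaining followed over a time course by LC/MS to give clearance per mg protein.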

[15] = test system: Plasma; experiment: Metabolic stability in mouse plasma assessed as compound remaining at 10 uM after 24 hrs by LC/MS/MS analysis; type: ADME, cell-free
Method in brief: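 10 µM compound in mouse plasma incubated 24 h at 37 °C. Percent remaining measured by LC/MS.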

[16] = test system: Plasma; experiment: Fraction unbound in mouse plasma at 10 uM by equilibrium dialysis; type: ADME, cell-free; method in brief: as §1
[17] = test system: Staphylococcus aureus; experiment: Antimicrobial activity against Staphylococcus aureus Smith infected in ip dosed mouse administered as single dose 1 hr after bacterial inoculation; type: functional
Method in brief: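 Mice inoculated IP with an LD90-100 of S. aureus Smith (4×10^5 CFU/mouse) in 0.5 mL brain heart infusion broth with 5% mucin. Single IP dose of test substance or vehicle 1 h after inoculation, at 3, 10 or 30 mg/kg. Mortality monitored for 7 days. ED50 by nonlinear regression.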

[18] = test system: Staphylococcus aureus; experiment: Antimicrobial activity against Staphylococcus aureus Smith infected in sc dosed mouse administered as single dose 1 hr after bacterial inoculation; type: functional
Method in brief: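 Mice inoculated IP with an LD90-100 of S. aureus Smith (5×10^5 CFU/mouse) in 0.5 mL brain heart infusion broth with 5% mucin. Single SC dose of test substance or vehicle 1 h after inoculation, at 3, 10 or 30 mg/kg. Mortality monitored for 7 days. ED50 by nonlinear regression.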

[19] = test system: Staphylococcus aureus; experiment: Antimicrobial activity against Staphylococcus aureus Smith infected in mouse assessed as suppression of bacteria-induced mortality at 3 to 30 mg/kg, sc administered as single dose 1 hr after bacterial inoculation measured on day 2; type: functional, organism-based
Method in brief: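 Mice inoculated IP with an LD90-100 of S. aureus Smith in 0.5 mL brain heart infusion broth with 5% mucin (4×10⁵ CFU/mouse for the IP study, 5×10⁵ CFU/mouse for the SC study). Vehicle or test agent given SC or IP 1 h post-infection at 3, 10 or 30 mg/kg. Mortality followed 7 days. ED50 by nonlinear regression.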

Structure (SMILES) | MIC [1] [µg/mL] | Activity [2] [µg/mL] | MIC [3] [µg/mL] | further results
NC(=O)c1c(F)ccc(OCc2nc3cc(-c4ncno4)ccc3s2)c1F | 0.5 (≈ 1.29 µM) | 0.5 | – | –
NC(=O)c1c(F)ccc(OCc2nc3ccccc3o2)c1F | 128 (≈ 421 µM) | – | – | MIC [2]: 256 µg/mL (≈ 841 µM)
Cc1csc(COc2ccc(F)c(C(N)=O)c2F)c1 | – | – | 128 | MIC [2]: 32 µg/mL (≈ 113 µM)
NC(=O)c1c(F)ccc(OCc2nc3cccc(Cl)c3s2)c1F | 4 (≈ 11.3 µM) | 8 | – | –
Cc1ccc2nc(COc3ccc(F)c(C(N)=O)c3F)sc2c1 | 8 (≈ 23.9 µM) | – | – | –
CCOc1ccc2sc(COc3ccc(F)c(C(N)=O)c3F)nc2c1 | – | 0.125 | – | PPB [4]: 96.4%
COc1cc2nc(COc3ccc(F)c(C(N)=O)c3F)sc2nc1Cl | 16 (≈ 41.5 µM) | – | > 64 | –
CCCc1ccc2sc(COc3ccc(F)c(C(N)=O)c3F)nc2c1 | – | 0.125 | – | –
NC(=O)c1c(F)ccc(OCc2nc3cc(-c4ccccc4)cnc3s2)c1F | 0.5 (≈ 1.26 µM) | – | 4 | PPB [4]: 98.5%
COc1cccc(C(N)=O)c1 | 2050 (≈ 13500 µM) | – | 4100 | inhibition [5]: Active
NC(=O)c1c(F)ccc(OCc2nc3cc(-c4ncc[nH]4)ccc3s2)c1F | > 64 | – | – | –
NC(=O)c1c(F)ccc(OCc2nc3cc(-c4ccccc4)ccc3s2)c1F | 0.25 (≈ 0.631 µM) | 0.5 | – | PPB [4]: 99.2%
Cc1cccc(COc2ccc(F)c(C(N)=O)c2F)n1 | – | – | 64 | MIC [2]: 32 µg/mL (≈ 115 µM)
NC(=O)c1c(F)ccc(OCc2nc3cc(Cl)ncc3s2)c1F | 8 (≈ 22.5 µM) | – | 32 | –
NC(=O)c1c(F)ccc(OCc2nc3ccc(-c4ccccc4)cc3s2)c1F | > 256 | – | – | –
NC(=O)c1c(F)ccc(OCc2nc3cc(C(=O)O)ccc3s2)c1F | > 64 | – | – | –
Cc1cnc(COc2ccc(F)c(C(N)=O)c2F)s1 | 256 (≈ 900 µM) | – | 256 | –
NC(=O)c1c(F)ccc(OCc2nc3cc(O)ccc3s2)c1F | 32 (≈ 95.1 µM) | 64 | – | –
COC(=O)c1ccc2sc(COc3ccc(F)c(C(N)=O)c3F)nc2c1 | 1 (≈ 2.64 µM) | 2 | – | –
NC(=O)c1c(F)ccc(OCc2nc3c(-c4ccccc4)cccc3s2)c1F | > 256 | – | – | –
COc1ccc2nc(COc3ccc(F)c(C(N)=O)c3F)sc2c1 | > 256 | – | – | –

Structure (SMILES) | MIC [1] [µg/mL] | Activity [2] [µg/mL] | MIC [3] [µg/mL] | further results
COc1ccc2sc(COc3ccc(F)c(C(N)=O)c3F)nc2c1 | – | 2 | – | –
NC(=O)c1c(F)ccc(OCc2nc3ccc(Cl)cc3s2)c1F | 4 (≈ 11.3 µM) | 8 | – | –
Cc1csc(COc2ccc(F)c(C(N)=O)c2F)n1 | – | – | – | MIC [2]: 16 µg/mL (≈ 56.3 µM)
NC(=O)c1c(F)ccc(OCc2nc3ccccc3s2)c1F | 2 (≈ 6.24 µM) | – | 8 | MIC [2]: 4 µg/mL (≈ 12.5 µM)
NC(=O)c1ccc2sc(COc3ccc(F)c(C(N)=O)c3F)nc2c1 | > 64 | – | – | –
NC(=O)c1c(F)ccc(OCCn2cccn2)c1F | 256 (≈ 958 µM) | – | 256 | –
NC(=O)c1c(F)ccc(Oc2nc3ccccc3s2)c1F | > 256 | – | > 256 | –
NC(=O)c1c(F)ccc(OCc2nc3c(Cl)cccc3s2)c1F | 16 (≈ 45.1 µM) | 8 | – | –
Cc1cccc2sc(COc3ccc(F)c(C(N)=O)c3F)nc12 | 16 (≈ 47.9 µM) | 2050 | – | –
NC(=O)c1c(F)ccc(OCc2nc3cc(Br)ccc3s2)c1F | 0.125 (≈ 0.313 µM) | 0.25 | – | –
CCCCCCOc1ccc(F)c(C(N)=O)c1F | – | – | 32 | MIC [2]: 8 µg/mL (≈ 31.1 µM)
NC(=O)c1c(F)ccc(OCc2nc3cc(C(F)(F)F)ccc3s2)c1F | 0.25 (≈ 0.644 µM) | 0.5 | – | –
NC(=O)c1c(F)ccc(OCc2nc3cc(Cl)ccc3s2)c1F | – | 0.25 | – | PPB [4]: 96.4%; IC50 [6]: > 33.8 µM; IC50 [7]: > 33.8 µM; IC50 [8]: > 33.8 µM; IC50 [9]: > 33.8 µM; IC50 [10]: > 33.8 µM; Stability [11]: 99%; Fu [12]: 1%; CL [13]: 31.2 uL/min/10^6cells; CL [14]: 14 µL/min/mg; Stability [15]: 99%; Fu [16]: 3%; ED50 [17]: 41 mg/kg; ED50 [18]: > 30 mg/kg; Activity [19]: inactive
COc1cccc2sc(COc3ccc(F)c(C(N)=O)c3F)nc12 | 16 (≈ 45.7 µM) | 64 | – | –
CCOc1cnc2sc(COc3ccc(F)c(C(N)=O)c3F)nc2c1 | 0.125 (≈ 0.342 µM) | – | 0.25 | PPB [4]: 89.9%
Cc1ccc2sc(COc3ccc(F)c(C(N)=O)c3F)nc2c1 | 4 (≈ 12 µM) | 8 | – | –
CN(C)c1ccc2sc(COc3ccc(F)c(C(N)=O)c3F)nc2c1 | > 64 | – | – | –
NC(=O)c1c(F)ccc(OCc2ccc3ccccc3n2)c1F | – | – | 32 | MIC [2]: 16 µg/mL (≈ 50.9 µM)
NC(=O)c1c(F)ccc(OCc2nc3cccc(-c4ccccc4)c3s2)c1F | > 256 | – | – | –
NC(=O)c1c(F)ccc(OCc2nc3cc(N)ccc3s2)c1F | > 64 | – | – | –
